{
  "source": "ChEMBL document CHEMBL1131029",
  "about": "“Synthesis and in vitro efficacy of transferrin conjugates of the anticancer drug chlorambucil” (J Med Chem, 1998)",
  "key": {"Homo sapiens [1]": {"species": "Homo sapiens", "assay": "Alkylating activity of compound remaining after 48 hours of incubation with 10% human blood serum", "assay_type": "functional"}, "[2]": {"assay": "Time required to reduce the alkylating activity of 10% human blood serum from its initial value by 50%.", "assay_type": "ADME, Plasma"}, "Homo sapiens [3]": {"species": "Homo sapiens", "assay": "Alkylating activity of compound remaining after 96 hours of incubation with 10% human blood serum", "assay_type": "functional"}, "Homo sapiens [4]": {"species": "Homo sapiens", "assay": "Alkylating activity of compound remaining after 24 hours of incubation with 10% human blood serum", "assay_type": "functional"}, "MOLT-4": {"tested_on": "MOLT-4", "assay": "In vitro inhibitory activity against acute lymphoblastic leukemia (MOLT4) cell line.", "assay_type": "functional, cell-based", "conditions": "Homo sapiens", "how_it_was_run": "(§1)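 MCF7 (trypsinized monolayer) or MOLT4 (suspension) cells in RPMI 1640 with 10% FCS, plated at 1.0 × 10^5 cells/mL and allowed 24 h recovery. Then 6 days continuous drug exposure, 0.15–40 µM, triplicate wells. Propidium iodide fluorescence read (ex 530/em 620) before and after freeze-kill; viable cells = FU2 − FU1; %T/C; IC50 as mean ± SD, n = 3.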"}, "MCF7": {"tested_on": "MCF7", "assay": "In vitro inhibitory activity against mammary carcinoma (MCF-7) cell line.", "assay_type": "functional, cell-based", "conditions": "Homo sapiens", "how_it_was_run": "as §1"}},
  "data": [
    {"compound": "O=C(CCCc1ccc(N(CCCl)CCCl)cc1)OCCN1C(=O)C=CC1=O", "values": [
      {"measurement": "Activity", "setting": "Homo sapiens [1]", "result": 13.8, "unit": "%"},
      {"measurement": "half-life", "setting": "[2]", "result": 3.1, "unit": "h"},
      {"measurement": "Activity", "setting": "Homo sapiens [3]", "result": 11, "unit": "%"},
      {"measurement": "Activity", "setting": "Homo sapiens [4]", "result": 20.9, "unit": "%"},
      {"measurement": "IC50", "setting": "MOLT-4", "result": 7.8, "unit": "µM"}
    ]},
    {"compound": "O=C(CCCc1ccc(N(CCCl)CCCl)cc1)Oc1cccc(N2C(=O)C=CC2=O)c1", "values": [
      {"measurement": "Activity", "setting": "Homo sapiens [1]", "result": 15.2, "unit": "%"},
      {"measurement": "half-life", "setting": "[2]", "result": 4.3, "unit": "h"},
      {"measurement": "Activity", "setting": "Homo sapiens [3]", "result": 12.1, "unit": "%"},
      {"measurement": "Activity", "setting": "Homo sapiens [4]", "result": 22.3, "unit": "%"},
      {"measurement": "IC50", "setting": "MOLT-4", "result": 15.3, "unit": "µM"}
    ]},
    {"compound": "O=C(CCCc1ccc(N(CCCl)CCCl)cc1)N/N=C/CN1C(=O)C=CC1=O", "values": [
      {"measurement": "Activity", "setting": "Homo sapiens [1]", "result": 19.5, "unit": "%"},
      {"measurement": "half-life", "setting": "[2]", "result": 4, "unit": "h"},
      {"measurement": "Activity", "setting": "Homo sapiens [3]", "result": 15.2, "unit": "%"},
      {"measurement": "Activity", "setting": "Homo sapiens [4]", "result": 25, "unit": "%"},
      {"measurement": "IC50", "setting": "MOLT-4", "result": 0.35, "unit": "µM"},
      {"measurement": "IC50", "setting": "MCF7", "result": 6.8, "unit": "µM"}
    ]},
    {"compound": "O=C(CCCc1ccc(N(CCCl)CCCl)cc1)N/N=C/c1cccc(N2C(=O)C=CC2=O)c1", "values": [
      {"measurement": "Activity", "setting": "Homo sapiens [1]", "result": 14.5, "unit": "%"},
      {"measurement": "half-life", "setting": "[2]", "result": 5.9, "unit": "h"},
      {"measurement": "Activity", "setting": "Homo sapiens [3]", "result": 13.4, "unit": "%"},
      {"measurement": "Activity", "setting": "Homo sapiens [4]", "result": 24.1, "unit": "%"},
      {"measurement": "IC50", "setting": "MOLT-4", "result": 7.5, "unit": "µM"},
      {"measurement": "IC50", "setting": "MCF7", "result": 35.5, "unit": "µM"}
    ]},
    {"compound": "O=C(O)CCCc1ccc(N(CCCl)CCCl)cc1", "note": "[CHLORAMBUCIL]", "values": [
      {"measurement": "Activity", "setting": "Homo sapiens [1]", "result": 6.6, "unit": "%"},
      {"measurement": "half-life", "setting": "[2]", "result": 4.5, "unit": "h"},
      {"measurement": "Activity", "setting": "Homo sapiens [4]", "result": 12.2, "unit": "%"},
      {"measurement": "IC50", "setting": "MOLT-4", "result": 6.3, "unit": "µM"},
      {"measurement": "IC50", "setting": "MCF7", "result": 24.6, "unit": "µM"}
    ]},
    {"compound": "C/C(=N\\NC(=O)CCCc1ccc(N(CCCl)CCCl)cc1)c1cccc(N2C(=O)C=CC2=O)c1", "values": [
      {"measurement": "Activity", "setting": "Homo sapiens [1]", "result": 13.7, "unit": "%"},
      {"measurement": "half-life", "setting": "[2]", "result": 4.5, "unit": "h"},
      {"measurement": "Activity", "setting": "Homo sapiens [3]", "result": 10.9, "unit": "%"},
      {"measurement": "Activity", "setting": "Homo sapiens [4]", "result": 22.9, "unit": "%"},
      {"measurement": "IC50", "setting": "MOLT-4", "result": 3.3, "unit": "µM"}
    ]}
  ]
}
